We go through five compounds from ChEMBL document CHEMBL1123434, “Thiazole-4-carboxamide adenine dinucleotide (TAD). Analogues stable to phosphodiesterase hydrolysis” (J Med Chem, 1986).

Assay [1] deals with P388. Kind of assay: The cytotoxic concentration against P388 leukemia cell. The format is functional. The settings on record: Mus musculus, read-out: ID50 (the source's name).
The species named for a further assay is Mus musculus. Kind of assay: Compound was tested for its degradation by TAD-phosphodiesterase. In kind it is functional. In outline: (§1)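 Dinucleotide incubated as substrate at 7.5 mM in 0.03 M Tris-MgCl2, pH 7.6, for 30 min with enzyme: line 1, partially purified TAD-phosphodiesterase from colon-38 carcinoma cells; line 2, snake venom phosphodiesterase. Degradation quantified by HPLC as AMP or TRMP formed, or parent dinucleotide lost, depending on substrate. Expressed relative to TAD hydrolysis set at 100%.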

For a further assay, the system named is snake. The assay is described as follows: Compound was tested for its degradation by venom phosphodiesterase. The format is functional. In outline: as §1
The target in assay [2] is Inosine-5'-monophosphate dehydrogenase 2 (Mus musculus, UniProt P24547). Kind of assay: Compound was tested for inhibitory activity against Inosine-5'-monophosphate dehydrogenase, the type of inhibition in not competitive. In outline:
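Partially purified IMP dehydrogenase; kinetics run at 3 inhibitor concentrations against 6 levels of substrate NAD or IMP (0.25, 0.5, 1, 2, 4 and 6 × Km). Inhibition type judged from these kinetics.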

The subject of assay [3] is P388. The assay is described as follows: The influence (2.5 uM) on Guanine nucleotide pools of Natural P388 resistant cell lines measured as conc. of GDP. The format is functional, Mus musculus. In outline:
(§2)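 Log-phase P388/S (parental) or P388/R cells (TR-resistant, selected to grow in 1 mM TR) exposed 18 h to the stated concentration. Cells then washed in cold saline, extracted with cold 10% TCA and neutralized with tri-n-octylamine/freon. GMP, GDP and GTP quantified by SAX HPLC: 0.03 M ammonium phosphate pH 3.5, then gradient to 0.6 M, pH 3.8. Values as nmol/10^6 cells.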

Assay [4] concerns P388. The assay is described as follows: The influence (2.5 uM) on Guanine nucleotide pools of Natural P388 sensitive cell lines measured as conc. of GTP. The format is functional, Mus musculus. In outline: as §2
For assay [5], the system named is P388. Kind of assay: The influence (2.5 uM) on Guanine nucleotide pools of Natural P388 resistant cell lines measured as conc. of GMP. The format is functional, Mus musculus. A digest of the protocol: as §2
Assay [6] relates to P388. Kind of assay: The influence (5 uM) on Guanine nucleotide pools of Natural P388 sensitive cell lines measured as conc. of GDP. In kind it is functional, Mus musculus. In outline: as §2
Assay [7] concerns P388. The assay is described as follows: The influence (2.5 uM) on Guanine nucleotide pools of Natural P388 sensitive cell lines measured as conc. of GDP. In kind it is functional, Mus musculus. A digest of the protocol:
as §2

The test system of assay [8] is P388. The assay is described as follows: The influence (5000 uM) on Guanine nucleotide pools of Natural P388 resistant cell lines measured as conc. of GMP. In kind it is functional, Mus musculus. A digest of the protocol:
as §2

Assay [9] relates to P388. Kind of assay: The influence (5000 uM) on Guanine nucleotide pools of Natural P388 resistant cell lines measured as conc. of GDP. In kind it is functional, Mus musculus. In outline:
as §2

Assay [10] has as its system P388. The assay is described as follows: The influence (5000 uM) on Guanine nucleotide pools of Natural P388 resistant cell lines measured as conc. of GTP. The format is functional, Mus musculus. A digest of the protocol: as §2
Assay [11] relates to P388. The assay is described as follows: The influence (5 uM) on Guanine nucleotide pools of Natural P388 sensitive cell lines measured as conc. of GMP. The format is functional, Mus musculus. A digest of the protocol: as §2
In assay [12] the test system is P388. The assay is described as follows: The influence (2.5 uM) on Guanine nucleotide pools of Natural P388 resistant cell lines measured as conc. of GTP. In kind it is functional, Mus musculus. A digest of the protocol: as §2
The subject of assay [13] is P388. The assay is described as follows: The influence (5 uM) on Guanine nucleotide pools of Natural P388 sensitive cell lines measured as conc. of GTP. In kind it is functional, Mus musculus. A digest of the protocol: as §2
For assay [14], the system named is P388. The assay is described as follows: The influence (2.5 uM) on Guanine nucleotide pools of Natural P388 sensitive cell lines measured as conc. of GMP. The format is functional, Mus musculus. A digest of the protocol:
as §2

The test system of assay [15] is P388. Kind of assay: The influence (50 uM) on Guanine nucleotide pools of Natural P388 sensitive cell lines measured as conc. of GDP. In kind it is functional, Mus musculus. In outline:
as §2

Assay [16] has as its system P388. The assay is described as follows: The influence (100 uM) on Guanine nucleotide pools of Natural P388 resistant cell lines measured as conc. of GDP. In kind it is functional, Mus musculus. A digest of the protocol: as §2
For assay [17], the system named is P388. The assay is described as follows: The influence (50 uM) on Guanine nucleotide pools of Natural P388 sensitive cell lines measured as conc. of GMP. In kind it is functional, Mus musculus. A digest of the protocol: as §2
The test system of assay [18] is P388. Kind of assay: The influence (100 uM) on Guanine nucleotide pools of Natural P388 resistant cell lines measured as conc. of GMP. In kind it is functional, Mus musculus. A digest of the protocol: as §2
Assay [19] has as its system P388. Kind of assay: The influence (100 uM) on Guanine nucleotide pools of Natural P388 sensitive cell lines measured as conc. of GDP. In kind it is functional, Mus musculus. In outline:
as §2

The subject of assay [20] is P388. Kind of assay: The influence (100 uM) on Guanine nucleotide pools of Natural P388 sensitive cell lines measured as conc. of GMP. The format is functional, Mus musculus. A digest of the protocol: as §2
Assay [21] has as its system P388. Kind of assay: The influence (50 uM) on Guanine nucleotide pools of Natural P388 resistant cell lines measured as conc. of GMP. In kind it is functional, Mus musculus. A digest of the protocol:
as §2

For assay [22], the system named is P388. Kind of assay: The influence (50 uM) on Guanine nucleotide pools of Natural P388 sensitive cell lines measured as conc. of GTP. In kind it is functional, Mus musculus. In outline:
as §2

Assay [23] deals with P388. Kind of assay: The influence (100 uM) on Guanine nucleotide pools of Natural P388 resistant cell lines measured as conc. of GTP. In kind it is functional, Mus musculus. In outline: as §2
The test system of assay [24] is P388. Kind of assay: The influence (100 uM) on Guanine nucleotide pools of Natural P388 sensitive cell lines measured as conc. of GTP. The format is functional, Mus musculus. A digest of the protocol:
as §2

The subject of assay [25] is P388. The assay is described as follows: The influence (50 uM) on Guanine nucleotide pools of Natural P388 resistant cell lines measured as conc. of GTP. The format is functional, Mus musculus. A digest of the protocol: as §2
Assay [26] has as its system P388. Kind of assay: The influence (50 uM) on Guanine nucleotide pools of Natural P388 resistant cell lines measured as conc. of GDP. In kind it is functional, Mus musculus. In outline:
as §2

The structures appear in SMILES notation. pIC50, pKi: −log10 of the molar value.

As usually defined, the pKi is the negative decadic logarithm of the Ki, by convention in mol/L. Read a low pKi as a high Ki.

Chain of Inosine-5'-monophosphate dehydrogenase 2 (P24547 whole entry): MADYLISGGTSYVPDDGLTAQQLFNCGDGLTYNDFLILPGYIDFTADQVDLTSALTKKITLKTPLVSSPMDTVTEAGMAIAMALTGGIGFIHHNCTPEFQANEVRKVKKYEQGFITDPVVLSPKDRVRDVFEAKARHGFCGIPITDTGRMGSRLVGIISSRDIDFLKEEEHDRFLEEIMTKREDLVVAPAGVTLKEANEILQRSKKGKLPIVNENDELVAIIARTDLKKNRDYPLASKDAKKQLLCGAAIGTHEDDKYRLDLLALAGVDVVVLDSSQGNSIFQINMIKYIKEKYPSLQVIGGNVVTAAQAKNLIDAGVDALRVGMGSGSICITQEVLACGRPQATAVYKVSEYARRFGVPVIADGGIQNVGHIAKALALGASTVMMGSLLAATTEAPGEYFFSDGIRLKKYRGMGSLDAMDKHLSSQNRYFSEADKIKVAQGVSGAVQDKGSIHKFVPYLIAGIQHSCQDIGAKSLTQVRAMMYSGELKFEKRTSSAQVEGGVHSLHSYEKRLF

On to `NC(=O)c1csc([C@@H]2O[C@H](COP(=O)(O)OP(=O)(O)CC[C@H]3O[C@@H](n4cnc5c(N)ncnc54)[C@H](O)[C@@H]3O)[C@@H](O)[C@H]2O)n1`, for which the pIC50 in the assay with P388 [1] is 5.55. The results for the hydrolysis relative to TAD in the assay listed under Mus musculus and in the assay with snake were 13% and 37.6%, respectively.
Take `NC(=O)c1csc([C@@H]2O[C@H](CCP(=O)(O)OP(=O)(O)OC[C@H]3O[C@@H](n4cnc5c(N)ncnc54)[C@H](O)[C@@H]3O)[C@@H](O)[C@H]2O)n1`: the pIC50 in the assay with P388 [1] was 4.00. This compound also had a pKi in assay [2] of 5.71. Further, the hydrolysis relative to TAD turned out to be 10.4% in the assay filed under Mus musculus and 27.2% in the assay with snake.
For `NC(=O)c1csc([C@H]2O[C@@H](COP(=O)(O)OP(=O)(O)OC[C@H]3O[C@@H](n4cnc5c(N)ncnc54)[C@H](O)[C@@H]3O)[C@H](O)[C@@H]2O)n1` the same measures were 5.68, 6.62, 100% and 100%.
In the case of `NC(=O)c1csc([C@@H]2O[C@H](CO)[C@@H](O)[C@H]2O)n1` [TIAZOFURIN], the Control with P388 [3] is recorded as 88%; in the assay with P388 [4], 51%; with P388 [5], 98%; in the assay with P388 [6] it was 36%; in the assay with P388 [7] it was 41%; in the assay on P388 [8] it was 0%. Also, the Control in the assay on P388 [9] was 74%; in the assay on P388 [10], 52%; with P388 [11], 8%; with P388 [12] it was 111%; in the assay with P388 [13] it was 34%; in the assay on P388 [14], 12%.
As to `NC(=O)c1csc([C@@H]2O[C@H](COP(=O)(O)CP(=O)(O)OC[C@@H]3O[C@H](n4cnc5c(N)ncnc54)[C@@H](O)[C@H]3O)[C@@H](O)[C@H]2O)n1`, the Control with P388 [15] is reported as 24%; with P388 [16], 34%; in the assay on P388 [17] it was 14%; with P388 [18], 3%; in the assay with P388 [19] it was 19%; in the assay with P388 [20], 6%. In addition, the Control in the assay with P388 [21] amounted to 3%; in the assay with P388 [22], 24%; in the assay with P388 [23] it was 8%; in the assay with P388 [24], 39%; in the assay on P388 [25], 5%; in the assay on P388 [26], 24%. Further, in the assay on P388 [1], the pIC50 was 4.35. In assay [2], this compound had a pKi of 6.64. Besides, the hydrolysis relative to TAD in the assay filed under Mus musculus and in the assay on snake was 0% throughout.
